Converted amounts (≈) assume the structure as drawn.
Tests used:
[1] = system: Cryptococcus neoformans; test: Antifungal activity against Cryptococcus neoformans after 48 hrs by NCCLS M27A method; type: functional
How it was run: (§1)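 Yeast-like strain grown on SD agar at 30 °C. One colony cultured overnight in SD broth at 30 °C to OD600 0.6–0.9, then diluted 1:5000 in SD broth. Broth microdilution from 20 mg/mL stocks in 95% EtOH, with 4-fold serial dilution and a no-compound negative column. Incubated 30 °C, 48 h. MIC is the lowest concentration giving ≥80% growth reduction.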

[2] = system: Candida albicans; test: Antifungal activity against azole-resistant Candida albicans D10 after 48 hrs by NCCLS M27A method; type: functional; how it was run: as §1
[3] = system: Scheffersomyces shehatae; test: Antifungal activity against Candida shehatae after 48 hrs by NCCLS M27A method; type: functional; how it was run: as §1
[4] = system: Candida albicans; test: Antifungal activity against wild type Candida albicans Al-1 after 48 hrs by NCCLS M27A method; type: functional; how it was run: as §1
[5] = system: Candida albicans; test: Antifungal activity against wild type Candida albicans Al-1 in presence of dillapiol; type: functional
How it was run: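 Synergy run by a similar broth-microdilution MIC method in C. albicans Al-1. One-row 2-fold serial dilution starting at 1000 µg/mL, testing compound alone, dillapiol alone, and compound plus dillapiol (1:5). FIC is the MIC in combination divided by the MIC alone. FICI is the dillapiol FIC plus the compound FIC.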

[6] = system: Saccharomyces cerevisiae; test: Antifungal activity against Saccharomyces cerevisiae after 48 hrs by NCCLS M27A method; type: functional; how it was run: as §1
[7] = system: Alternaria alternata; test: Antifungal activity against Alternaria alternata after 48 hrs by NCCLS M27A method; type: functional
How it was run: (§2)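 Filamentous fungi grown on Sabouraud dextrose (SD) agar at 30 °C. Hyphae-containing agar block blended in SD broth, then diluted 1:5000 in SD broth. Broth microdilution in SD broth from 20 mg/mL stocks in 95% EtOH, with 4-fold serial dilution and a no-compound negative column. Incubated 30 °C, 48 h. MIC is the lowest concentration giving ≥80% growth reduction.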

[8] = system: Exophiala dermatitidis; test: Antifungal activity against yeast-like Wangiella dermatitidis after 48 hrs by NCCLS M27A method
[9] = system: Scedosporium boydii; test: Antifungal activity against Pseudallescheria boydii after 48 hrs by NCCLS M27A method; type: functional; how it was run: as §2
[10] = system: Candida albicans; test: Potentiation of drimane-type sesquiterpene-induced antifungal activity against wild type Candida albicans Al-1 assessed as fractional inhibition concentration index; type: functional
How it was run: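 Broth microdilution in Sabouraud dextrose broth against C. albicans Al-1 (wild type), incubated at 30 °C for 48 h. Each sesquiterpene was tested alone, dillapiol alone, and the two combined at 1:5. A one-row 2-fold serial dilution started at 1000 µg/mL. MIC was the lowest concentration giving ≥80% growth reduction. FICI = FIC of dillapiol + FIC of compound, where FIC = MIC in combination / MIC alone.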

[11] = system: Candida albicans; test: Antifungal activity against azole-resistant Candida albicans CN1A after 48 hrs by NCCLS M27A method; type: functional; how it was run: as §1

SMILES | MIC [1] [µg/mL] | MIC [2] [µg/mL] | MIC [3] [µg/mL] | MIC [4] [µg/mL] | MIC [5] [µg/mL] | MIC [6] [µg/mL] | MIC [7] [µg/mL] | MIC [8] [µg/mL] | MIC [9] [µg/mL] | fractional inhibitory concentration index (FICI) [10] | MIC [11] [µg/mL]
COc1ccc2cc3[n+](cc2c1OC)CCc1cc2c(cc1-3)OCO2.[Cl-] [BERBERINE CHLORIDE] | 31.3 | 31.3 | 7.8 | 31.3 | 15.6 | 78.1 | 125 | 31.3 | 62.5 | 0.5 | 15.6
CC(=O)O[C@@H]1C=C(C=O)[C@](O)(C=O)[C@@]2(C)CCCC(C)(C)[C@H]12 [CINNAMODIAL] | 31.3 (≈ 102 µM) | 15.6 (≈ 50.6 µM) | 31.3 (≈ 102 µM) | 62.5 (≈ 203 µM) | 15.6 | 31.3 (≈ 102 µM) | 3.9 (≈ 12.6 µM) | 15.6 (≈ 50.6 µM) | 125 (≈ 405 µM) | 0.3 | 62.5 (≈ 203 µM)
CC(=O)O[C@@H]1C=C2C(=O)OC[C@]2(O)[C@@]2(C)CCCC(C)(C)[C@H]12 [CINNAMOSMOLIDE] | 625 (≈ 2030 µM) | 156 (≈ 506 µM) | 625 (≈ 2030 µM) | 1250 (≈ 4050 µM) |  | 1250 (≈ 4050 µM) |  | 313 (≈ 1020 µM) | 78.1 (≈ 253 µM) |  | 23.4 (≈ 75.9 µM)
C=CCc1cc2c(c(OC)c1OC)OCO2 [DILLAPIOLE] |  |  |  | 500 (≈ 2250 µM) |  |  |  |  |  |  | 
CC(=O)N1CCN(c2ccc(OCC3COC(Cn4ccnc4)(c4ccc(Cl)cc4Cl)O3)cc2)CC1 (centres undefined) [KETOCONAZOLE] | 0.04 (≈ 0.0753 µM) | 93.8 (≈ 177 µM) |  | 0.4 (≈ 0.753 µM) |  | 1.2 (≈ 2.26 µM) |  | 31.3 (≈ 58.9 µM) | 93.8 (≈ 177 µM) |  | 93.8 (≈ 177 µM)
CC1(C)CCC[C@@]2(C)[C@H]1[C@@H](O)C=C(C=O)[C@]2(O)C=O [MUKAADIAL] |  |  |  | 1000 (≈ 3750 µM) | 250 |  |  |  |  | 0.8 | 
CC(=O)O[C@H]1C=C(C=O)[C@](O)(C=O)[C@@]2(C)[C@H](OC(C)=O)CCC(C)(C)[C@H]12 [PARRITADIAL] |  |  |  | 1000 (≈ 2730 µM) | 250 |  |  |  |  | 1.5 | 

Source: ChEMBL document CHEMBL1142598, “Phytochemistry and antifungal properties of the newly discovered tree Pleodendron costaricense” (2006)
